Assay results of several laboratories.
Target: Serine/threonine-protein kinase 10 (STK10, Homo sapiens, UniProt O94804)

The remaining binding of `Cc1noc([C@H]2C[C@@H](c3ccc(C(F)(F)F)cc3)CN(C(=O)N3CCS(=O)(=O)C3)C2)n1` is reported as 100% (cell-free assay; competition with immobilised ligand; 1 µM).
`CCN1CCN(Cc2ccc(NC(=O)c3ccc(C)c(Oc4ccnc5[nH]ccc45)c3)cc2C(F)(F)F)CC1` gave an inhibition of -177% (target engagement in cells; inhibitor; chemoproteomics; A-375; 0.5 µM).
`CCCS(=O)(=O)Nc1ccc(F)c(C(=O)c2c[nH]c3ncc(-c4ccc(Cl)cc4)cc23)c1F` has an inhibition of under 10% (enzyme activity; inhibitor; 1 µM).
`Cc1ccc(NC(=O)c2ccc(C)c(C(F)(F)F)c2)cc1C#Cc1nn(C2CCC(O)CC2)c2ncnc(N)c12` (centres unmarked) has a remaining signal of 16% (cell-free assay; 10 µM).
With `O=C1NC(=O)c2cc(Nc3ccc(F)cc3)c(Nc3ccc(F)cc3)cc21` the remaining signal was 79.2% (cell-free assay; 0.5 µM).
The remaining binding of `Cn1nc(C(F)(F)F)cc1-c1cnc(N2CCc3cc(S(=O)(=O)Nc4c(F)cc(Cl)cc4F)cc(N4CCCC4=O)c32)nc1` is reported as 94% (cell-free assay; competition with immobilised ligand; 1 µM).
With `CCN(CC)CCNC(=O)c1c(C)[nH]c(/C=C2\C(=O)Nc3ccc(F)cc32)c1C` the inhibition was 83% (enzyme activity; inhibitor; 10 µM).
With `O=C(O)[C@H]1[C@H](Cn2nnc3ccccc3c2=O)CC[C@@H]1C(=O)c1ccc(OCCC2CCOCC2)cc1` the remaining binding was 100% (cell-free assay; competition with immobilised ligand; 1 µM).
`CCN1CCN(Cc2ccc(NC(=O)c3ccc(C)c(/C=C/c4cnc5[nH]ccc5c4OC)c3)cc2C(F)(F)F)CC1` gave an inhibition of -39.1% (target engagement in cells; inhibitor; chemoproteomics; A-375; 50 nM).
With `Cc1cnc(NC2CCOCC2)nc1-n1cnc(C(=O)NC(CN)c2cc(F)cc(Cl)c2)c1` (centres unmarked) the remaining activity was 87% (enzyme activity; inhibitor; radiometric; 1 µM).
`O=S(=O)(NC1CCC(c2cc(F)ccc2F)(S(=O)(=O)c2ccc(Cl)cc2)CC1)C(F)(F)F` (centres unmarked) gave a remaining binding of 100% (cell-free assay; competition with immobilised ligand; 1 µM).
For `Cc1ccc(Nc2nccc(N(C)c3ccc4c(C)n(C)nc4c3)n2)cc1S(N)(=O)=O`, the remaining activity was 50.1% (enzyme activity; inhibitor; 0.5 µM).
`O=C(Nc1cnn(-c2csc(C(=O)NC3COC3)c2)c1)Nc1ccccc1Cl` gave a remaining activity of 87.9% (enzyme activity; inhibitor; 5 µM).
The activity vs control of `Cc1cc(NC(=O)c2cccc3cc(-c4cccc5[nH]nc(N)c45)ccc23)ccc1F` is reported as 97% (enzyme activity; inhibitor; 0.1 µM).
The remaining binding of `NS(=O)(=O)c1cc(NC(=O)Cc2ccccc2)ccc1Oc1cccc(Cl)c1` is reported as 65% (cell-free assay; competition with immobilised ligand; 1 µM).
`Nc1ncnc2occ(-c3ccc(NC(=O)Nc4cc(C(F)(F)F)ccc4F)cc3)c12` has a remaining signal of 0% (cell-free assay; inhibitor; 20 µM).
`CN1CC(Oc2cnc(C#N)cc2-c2ccn3nc(NC(=O)C4CC4)cc3c2)C1` has an inhibition of 30% (enzyme activity; inhibitor; 1 µM).
`O=C1Nc2ccc(Cl)cc2C1=Cc1cc(Cl)c(O)c(Cl)c1` has a remaining signal of 77.1% (cell-free assay; 0.5 µM).
`COc1cc2nccc(Oc3ccc(NC(=O)Nc4ccc(F)cc4F)c(F)c3)c2cc1OC` has a ΔTm of over 10 °C (thermal stability; DSF; 10 µM).
With `CNCc1ccccc1-c1csc([C@H](C)Nc2nc(C)nc3cc(OC)c(OC)cc23)c1` the remaining binding was 100% (cell-free assay; competition with immobilised ligand; 1 µM).
`COc1cc2c(N3CCN(C(=O)Nc4ccc(OC(C)C)cc4)CC3)ncnc2cc1OCCCN1CCCCC1` gave a remaining signal of 95% (cell-free assay; 0.5 µM).
For `CN([C@@H]1CCc2c(CC(=O)O)c3ccccc3n2C1)S(=O)(=O)c1ccc(F)cc1`, the remaining binding was 100% (cell-free assay; competition with immobilised ligand; 1 µM).
`CNC(=O)c1cc(Oc2ccc(NC(=O)Nc3ccc(Cl)c(C(F)(F)F)c3)cc2)ccn1` gave an inhibition of 43% (enzyme activity; inhibitor; 0.3 µM).
